Read-outs that look alike come from different tables or passages of the source.
Experiments:
human haspin kinase = biological target: T1, human haspin kinase (Homo sapiens, UniProt Q8TF76); test: haspin kinase TR-FRET assay; assay type: biochemical
T1 sequence (Q8TF76 1-798): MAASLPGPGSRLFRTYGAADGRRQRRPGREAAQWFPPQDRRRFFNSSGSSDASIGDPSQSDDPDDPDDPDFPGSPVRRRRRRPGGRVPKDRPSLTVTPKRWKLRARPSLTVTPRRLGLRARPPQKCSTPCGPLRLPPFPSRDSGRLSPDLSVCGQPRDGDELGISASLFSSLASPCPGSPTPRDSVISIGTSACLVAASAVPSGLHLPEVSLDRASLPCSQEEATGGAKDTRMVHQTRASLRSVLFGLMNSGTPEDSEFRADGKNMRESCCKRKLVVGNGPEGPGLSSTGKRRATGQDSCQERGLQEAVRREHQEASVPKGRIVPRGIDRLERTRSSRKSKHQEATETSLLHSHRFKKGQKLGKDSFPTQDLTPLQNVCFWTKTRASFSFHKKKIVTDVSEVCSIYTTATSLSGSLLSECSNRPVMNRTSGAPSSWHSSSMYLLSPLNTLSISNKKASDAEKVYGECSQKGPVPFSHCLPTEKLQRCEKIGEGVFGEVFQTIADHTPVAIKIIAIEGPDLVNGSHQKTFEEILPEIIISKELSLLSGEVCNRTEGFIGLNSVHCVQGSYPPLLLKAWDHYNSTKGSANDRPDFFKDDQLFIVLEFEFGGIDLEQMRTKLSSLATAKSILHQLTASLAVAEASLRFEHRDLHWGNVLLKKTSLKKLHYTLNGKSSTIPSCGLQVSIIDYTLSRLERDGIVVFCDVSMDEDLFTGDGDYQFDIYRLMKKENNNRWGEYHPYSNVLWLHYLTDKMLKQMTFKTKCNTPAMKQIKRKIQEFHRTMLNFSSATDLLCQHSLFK
Summary of the method: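 Human haspin activity measured by TR-FRET at varying test compound concentrations to give IC50, using the HTS format: histone H3 peptide substrate, with phosphorylated product (H3T3ph) detected by a europium-labelled phosphospecific monoclonal antibody. For the selectivity ratio, DYRK2 was assayed by 33P incorporation into Woodtide peptide with human N-terminal GST-fused DYRK2 and γ33P-ATP.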

human DYRK2 = biological target: T2, human DYRK2 (Homo sapiens, UniProt Q92630); test: DYRK2 kinase 33P-incorporation into Woodtide peptide; assay type: biochemical; details: read-out: IC50 DYRK2, Woodtide substrate
T2 sequence (Q92630 1-601): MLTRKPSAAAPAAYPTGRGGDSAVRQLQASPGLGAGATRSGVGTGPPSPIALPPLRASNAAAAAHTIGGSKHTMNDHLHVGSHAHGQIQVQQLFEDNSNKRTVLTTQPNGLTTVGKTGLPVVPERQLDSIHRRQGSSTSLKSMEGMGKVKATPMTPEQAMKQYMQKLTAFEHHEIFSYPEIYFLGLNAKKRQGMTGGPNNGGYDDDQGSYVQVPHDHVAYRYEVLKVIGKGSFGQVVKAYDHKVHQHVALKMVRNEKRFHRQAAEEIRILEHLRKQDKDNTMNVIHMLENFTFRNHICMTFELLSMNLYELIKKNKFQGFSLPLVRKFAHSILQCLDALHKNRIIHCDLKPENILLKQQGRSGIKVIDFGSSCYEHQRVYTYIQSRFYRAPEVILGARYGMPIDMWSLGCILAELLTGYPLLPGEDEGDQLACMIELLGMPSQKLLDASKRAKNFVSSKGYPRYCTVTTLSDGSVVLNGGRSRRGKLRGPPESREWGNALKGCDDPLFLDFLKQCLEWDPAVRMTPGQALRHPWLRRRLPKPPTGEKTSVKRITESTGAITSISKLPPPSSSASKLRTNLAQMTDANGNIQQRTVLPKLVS

[1] = read-out: IC50 haspin, TR-FRET assay

COc1ccc2nc3ccc(Cl)cc3c(SCCCN)c2c1 [Compound 33]
selectivity for haspin over DYRK2 (human haspin kinase; ratio of IC50 values): 180 fold
IC50 (human haspin kinase; [1]): 55 nM
IC50 (human haspin kinase; read-out: haspin IC50): < 60 nM
IC50 (human DYRK2): 9900 nM

COc1ccc2nc3ccc(OC)cc3c(SCCCN3C(=O)c4ccccc4C3=O)c2c1 [Compound 41]
IC50 (human haspin kinase; [1]): 2100 nM
